# Assay results published in ChEMBL document CHEMBL2010769, “Synthesis and antiviral activity of 6-deoxycyclopropavir, a new prodrug of cyclopropavir” (Bioorg Med Chem, 2012).
# Assays:
# [1] = test system: Human betaherpesvirus 5; test: Antiviral activity against HCMV Toledo infected in human thymus/liver tissue xenografted in SCID mouse assessed as mean log10 genome equivalents/animal at 20 mg/kg, po qd for 14 days by RT-PCR analysis (reference value: 3.50 +/- 0.878); assay type: functional, strain Toledo
# [2] = test system: Human betaherpesvirus 5; test: Antiviral activity against HCMV Toledo infected in human thymus/liver tissue xenografted in SCID mouse assessed as mean log10 genome equivalents/animal at 20 mg/kg, po qd for 21 days by RT-PCR analysis (reference value: 3.82 +/- 1.24); assay type: functional, strain Toledo
# [3] = test system: Human betaherpesvirus 5; test: Antiviral activity against HCMV Toledo infected in human thymus/liver tissue xenografted in SCID mouse assessed as mean log10 genome equivalents/animal at 20 mg/kg, po qd for 28 days by RT-PCR analysis (reference value: 3.73 +/- 0.784); assay type: functional, strain Toledo
# [4] = test system: Human betaherpesvirus 5; test: Antiviral activity against HCMV Toledo infected in human thymus/liver tissue xenografted in SCID mouse assessed as mean log10 genome equivalents/animal at 20 mg/kg, po qd for 28 days measured on day 35 by RT-PCR analysis (reference value: 3.28 +/- 1.422); assay type: functional, strain Toledo
# [5] = test system: Human betaherpesvirus 5; test: Antiviral activity against HCMV Toledo infected in human thymus/liver tissue xenografted in SCID mouse assessed as decrease in viral infection at 20 mg/kg, po qd for 14 days by RT-PCR analysis (reference value: 92%); assay type: functional, strain Toledo; set-up: scale not given: the % may be the effect or the level left
# [6] = test system: Human betaherpesvirus 5; test: Antiviral activity against HCMV Toledo infected in human thymus/liver tissue xenografted in SCID mouse assessed as decrease in viral infection at 20 mg/kg, po qd for 21 days by RT-PCR analysis (reference value: 92%); assay type: functional, strain Toledo; set-up: scale not given: the % may be the effect or the level left
# [7] = test system: Human betaherpesvirus 5; test: Antiviral activity against HCMV Toledo infected in human thymus/liver tissue xenografted in SCID mouse assessed as decrease in viral infection at 20 mg/kg, po qd for 28 days by RT-PCR analysis (reference value: 92%); assay type: functional, strain Toledo; set-up: scale not given: the % may be the effect or the level left
# [8] = test system: Human betaherpesvirus 5; test: Antiviral activity against HCMV Toledo infected in human thymus/liver tissue xenografted in SCID mouse assessed as decrease in viral infection at 20 mg/kg, po qd for 28 days measured on day 35 by RT-PCR analysis (reference value: 67%); assay type: functional, strain Toledo; set-up: scale not given: the % may be the effect or the level left
# [9] = test system: Murid betaherpesvirus 1; test: Antiviral activity against MCMV infected in BALB/c mouse assessed as decrease in virus-induced mortality at 50 mg/kg, po qd for 5 days administered 24 hrs after viral infection (reference value: 67%); assay type: functional; set-up: scale not given: the % may be the effect or the level left
# Procedure, shortened: (§1)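 Female BALB/c mice (3 weeks, 15/group) were inoculated ip with MCMV Smith at about LD90. Oral dosing of 0.2 mL in 0.4% CMC ran once daily for 5 days, starting 24 or 48 h post-inoculation. Mice were observed daily for 21 days. Mortality was compared with CMC placebo by Fisher's exact test.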
# [10] = test system: Murid betaherpesvirus 1; test: Antiviral activity against MCMV infected in BALB/c mouse assessed as decrease in virus-induced mortality at 16.7 mg/kg, po qd for 5 days administered 24 hrs after viral infection (reference value: 67%); assay type: functional; set-up: scale not given: the % may be the effect or the level left; procedure, shortened: as §1
# [11] = test system: Murid betaherpesvirus 1; test: Antiviral activity against MCMV infected in BALB/c mouse assessed as decrease in virus-induced mortality at 5.6 mg/kg, po qd for 5 days administered 24 hrs after viral infection (reference value: 67%); assay type: functional; set-up: scale not given: the % may be the effect or the level left; procedure, shortened: as §1
# [12] = test system: Murid betaherpesvirus 1; test: Antiviral activity against MCMV infected in BALB/c mouse assessed as decrease in virus-induced mortality at 50 mg/kg, po qd for 5 days administered 48 hrs after viral infection (reference value: 100%); assay type: functional; set-up: scale not given: the % may be the effect or the level left; procedure, shortened: as §1
# [13] = test system: Murid betaherpesvirus 1; test: Antiviral activity against MCMV infected in BALB/c mouse assessed as decrease in virus-induced mortality at 16.7 mg/kg, po qd for 5 days administered 48 hrs after viral infection (reference value: 100%); assay type: functional; set-up: scale not given: the % may be the effect or the level left; procedure, shortened: as §1
# [14] = test system: Murid betaherpesvirus 1; test: Antiviral activity against MCMV infected in BALB/c mouse assessed as decrease in virus-induced mortality at 5.6 mg/kg, po qd for 5 days administered 48 hrs after viral infection (reference value: 100%); assay type: functional; set-up: scale not given: the % may be the effect or the level left; procedure, shortened: as §1
# [15] = test system: Murid betaherpesvirus 1; test: Antiviral activity against MCMV infected in BALB/c mouse assessed as decrease in virus-induced mean day of death at 50 mg/kg, po qd for 5 days administered 24 hrs after viral infection (reference value: 4.9 +/- 0.7 days); assay type: functional
# [16] = test system: Murid betaherpesvirus 1; test: Antiviral activity against MCMV infected in BALB/c mouse assessed as decrease in virus-induced mean day of death at 16.7 mg/kg, po qd for 5 days administered 24 hrs after viral infection (reference value: 4.9 +/- 0.7 days); assay type: functional
# [17] = test system: Murid betaherpesvirus 1; test: Antiviral activity against MCMV infected in BALB/c mouse assessed as decrease in virus-induced mean day of death at 5.6 mg/kg, po qd for 5 days administered 24 hrs after viral infection (reference value: 4.9 +/- 0.7 days); assay type: functional
# [18] = test system: Murid betaherpesvirus 1; test: Antiviral activity against MCMV infected in BALB/c mouse assessed as decrease in virus-induced mean day of death at 50 mg/kg, po qd for 5 days administered 48 hrs after viral infection (reference value: 5.1 +/- 0.9 days); assay type: functional
# [19] = test system: Murid betaherpesvirus 1; test: Antiviral activity against MCMV infected in BALB/c mouse assessed as decrease in virus-induced mean day of death at 16.7 mg/kg, po qd for 5 days administered 48 hrs after viral infection (reference value: 5.1 +/- 0.9 days); assay type: functional
# [20] = test system: Murid betaherpesvirus 1; test: Antiviral activity against MCMV infected in BALB/c mouse assessed as decrease in virus-induced mean day of death at 5.6 mg/kg, po qd for 5 days administered 48 hrs after viral infection (reference value: 5.1 +/- 0.9 days); assay type: functional
# [21] = test system: Murid betaherpesvirus 1; test: Antiviral activity against MCMV infected in SCID mouse assessed as log10 reduction in viral titer in liver at 10 mg/kg, po relative to control; assay type: functional
# [22] = test system: Murid betaherpesvirus 1; test: Antiviral activity against MCMV infected in SCID mouse assessed as log10 reduction in viral titer in lung at 10 mg/kg, po relative to control; assay type: functional
# [23] = test system: Murid betaherpesvirus 1; test: Antiviral activity against MCMV infected in SCID mouse assessed as log10 reduction in viral titer in spleen at 10 mg/kg, po relative to control; assay type: functional
# [24] = test system: Murid betaherpesvirus 1; test: Antiviral activity against MCMV infected in SCID mouse assessed as log10 reduction in viral titer in kidney at 10 mg/kg, po relative to control; assay type: functional
smiles,measurement,setting,value
Nc1ccn(C[C@@H](CO)OCP(=O)(O)O)c(=O)n1.O.O [CIDOFOVIR],Activity,[1],2.47
same,Activity,[2],2.83
same,Activity,[3],2.08
same,Activity,[4],1.59
same,Activity,[5],82%
same,Activity,[6],100%
same,Activity,[7],50%
same,Activity,[8],0%
Nc1nc2c(ncn2COC(CO)CO)c(=O)[nH]1 [GANCICLOVIR],Activity,[9],7%
same,Activity,[10],20%
same,Activity,[11],87%
same,Activity,[12],20%
same,Activity,[13],53%
same,Activity,[14],93%
same,Activity,[15],6 days
same,Activity,[16],6.3 days
same,Activity,[17],6.8 days
same,Activity,[18],5.7 days
same,Activity,[19],7.3 days
same,Activity,[20],6.4 days
Nc1nc2c(ncn2/C=C2/CC2(CO)CO)c(=O)[nH]1 [FILOCICLOVIR],FC,[21],2
same,FC,[22],2
same,FC,[23],2
same,FC,[24],2
